MEKK2 mut-MEK5: MEK5 binding signal on mutant MEKK2 PB1, primary screen, biochemical, multiplex bead flow cytometry, Alexa488-MEK5. hit rate 0.35% among 290,000. percent response, % at 10 µM. Alexa488-MEK5 binding to MEKK2 mutant; in the data active = percent response above about 24%, passing the limit was not always enough
MEKK3 PB1 HTS: modulators of MEKK3-MEK5 PB1 binding, primary screen, biochemical, wildtype MEKK3, multiplex bead flow cytometry, Alexa488-MEK5 | bead-based flow cytometry, Alexa488-MEK5 binding to MEKK3; actives lie on both sides; 0 = blocked by unlabeled MEK5, 100 = vehicle | binding response (% of control), % at 10 µM | hit rate 1.4% among 290,000;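 active = binding response more than 3 SD above or below the average of its plate-row segment, actives on both sides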;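 also: Alexa488 bead fluorescence after subtracting the streptavidin-only scavenger bead signal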
Target sequence (Q99759 whole entry, looked up): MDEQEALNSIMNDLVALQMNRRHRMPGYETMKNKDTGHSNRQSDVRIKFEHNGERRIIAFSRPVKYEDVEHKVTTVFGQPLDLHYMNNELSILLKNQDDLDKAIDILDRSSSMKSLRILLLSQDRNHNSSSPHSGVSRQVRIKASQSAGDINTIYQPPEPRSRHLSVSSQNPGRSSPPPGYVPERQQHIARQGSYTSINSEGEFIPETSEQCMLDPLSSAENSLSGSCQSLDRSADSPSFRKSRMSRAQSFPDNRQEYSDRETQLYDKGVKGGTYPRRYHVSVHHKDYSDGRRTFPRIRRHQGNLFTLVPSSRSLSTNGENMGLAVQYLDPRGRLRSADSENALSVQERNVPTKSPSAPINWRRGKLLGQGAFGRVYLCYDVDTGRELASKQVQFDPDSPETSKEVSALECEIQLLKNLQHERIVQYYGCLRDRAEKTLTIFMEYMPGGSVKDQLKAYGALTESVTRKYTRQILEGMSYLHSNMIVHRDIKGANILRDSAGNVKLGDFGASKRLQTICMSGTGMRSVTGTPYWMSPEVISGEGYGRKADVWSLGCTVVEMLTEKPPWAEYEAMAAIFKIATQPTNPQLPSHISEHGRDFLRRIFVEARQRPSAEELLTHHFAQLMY
MEKK2wt PB1 HTS: modulators of MEK5 binding to wildtype MEKK2, primary screen, biochemical, multiplex bead flow cytometry, Alexa488-MEK5 | Alexa488-MEK5 binding to MEKK2 WT; actives lie on both sides | hit rate 1.1% among 290,000 | binding response (% of control), % at 10 µM; in the data active = binding response below about 67% or above about 130%
ABCG2 inh: ABCG2 efflux pump inhibitors, primary screen, multiplex with ABCB1, IgMXP3 cells, flow cytometry; inhibition, % at 6.6 µM; hit rate 0.1% among 190,000; AID 1325, 2008; JC-1 efflux;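 active = inhibition above 80%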
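System: two drug-resistant human cell lines, ABCG2 and ABCB1; controls: nicardipine high and DMSO low controls; times: 10 min exposure at 25 °C with rotation, no wash; detection: flow cytometry of retained JC-1 fluorescence; read-out basis: percent efflux inhibition, scaled nicardipine 100% to DMSO 0%; doses: one concentration, 6.6 µM final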
ABCB1 block: ABCB1 efflux pump inhibitors, primary screen, cell-based, multiplex, flow cytometry, ABCG2 counter-screen | CCRF-Adr cells, JC-1 efflux | inhibition, % at 6.6 µM | hit rate 0.067% among 190,000; in the data active = inhibition above about 40%;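 also: higher value means more JC-1 retained so stronger ABCB1 efflux block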
Efflux pump inh: inhibitors of Candida efflux pumps in yeast, primary screen, S. cerevisiae, Nile Red, multiplex; S. cerevisiae Candida pump triplex; hit rate 0.44% among 330,000; inhibition, % at 10 µM;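 active = plate passing quality check with inhibition over a set limit, or well fluorescence over plate mean plus 4 SD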;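 also: Nile Red retained in pooled yeast measured as flow cytometry median fluorescence; higher means more Nile Red kept so more efflux inhibition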
Large screens that a line does not name were inactive; [ ] = remark or other dose. This is a sample that favours compounds with a hit; in the whole collection about 2.5% have one here.

COc1ccc(CCNC(=O)CNC(=O)Cn2ccc3ccccc3c2=O)cc1OC	none (no result: ABCG2 inh, ABCB1 block)
O=C(c1ccc2c(=O)n(Cc3ccccc3Cl)c(=S)[nH]c2c1)N1CCCC1	none (no result: ABCG2 inh, ABCB1 block)
CCOC(=O)c1c(S(=O)(=O)N(C)Cc2ccco2)c(C)n(C)c1C	MEKK3 PB1 HTS 30.0[inhibitor], MEKK2wt PB1 HTS 43.0[inhibitor] (no result: ABCG2 inh, ABCB1 block)
CC1CCCN(CCCNC(=O)c2ccc3c(c2)N(Cc2ccccc2F)C(=O)c2ccccc2S3(=O)=O)C1 (stereo not drawn)	MEKK2wt PB1 HTS 136.0 (no result: ABCG2 inh, ABCB1 block)
COc1ccccc1N1CCN(CCCNC(=O)C2CCCN(c3ncnc4c3nc3n4CCCCC3)C2)CC1 (stereo not drawn)	MEKK2wt PB1 HTS 136 (no result: ABCG2 inh, ABCB1 block)
CCOC(=O)c1cnc2ccccc2c1NCCO	none
CCOc1ccccc1NC(=O)Cn1c(=O)n(-c2ccccc2)c(=O)c2oc3ccccc3c21	MEKK2wt PB1 HTS 5.0
Cc1cc(NS(=O)(=O)c2ccc(NC(=O)CSc3nc4ncc(Cl)cc4[nH]3)cc2)nc(C)n1	MEKK2wt PB1 HTS -4.0 (no result: ABCG2 inh, ABCB1 block)
CN(C)c1ccc(-c2sc(Nc3ccccc3)n[n+]2-c2ccc(F)cc2)cc1	none (no result: ABCG2 inh, ABCB1 block)
COc1ccc(C(=O)C2C(c3ccc(-c4ccccc4[N+](=O)[O-])o3)NC(=O)NC2(O)C(F)(F)F)cc1 (stereo not drawn)	none
O=C(CN1CCN(C(=O)c2cccs2)CC1)Nc1ccc(Br)cc1	none
C=CCN1C(=O)/C(=C/C=C2/N(CC)c3ccc(S(=O)(=O)N(C)C)cc3N2CC)SC1=S	MEKK2wt PB1 HTS 36.0[inhibitor]
Cc1ccc(C(=O)NCC(=O)Nc2cccc(C(F)(F)F)c2)cc1	none
COc1ccccc1CCNC(=O)C(=O)NCC1OCCN1S(=O)(=O)c1ccc2c(c1)OCCO2 (stereo not drawn)	none (no result: ABCG2 inh, ABCB1 block)
CCc1c(C)sc(NC(=O)Cc2ccccc2C)c1C(=O)N1CCOCC1	none (no result: ABCG2 inh, ABCB1 block)
COc1ccc(CCN(C)C(=O)c2c(C)nn(CC(C)C)c2Cl)cc1OC	MEKK3 PB1 HTS 55[inhibitor], MEKK2wt PB1 HTS 44[inhibitor] (no result: ABCG2 inh, ABCB1 block)
N#CC1=C(S)N(c2ccccc2)C(c2ccc(-c3ccc(Cl)c(Cl)c3)o2)NC1=O (stereo not drawn)	none (no result: ABCG2 inh, ABCB1 block)
CCCc1cc(=O)[nH]c(SCC(=O)c2[nH]c(C)c(C(=O)OCC)c2C)n1	none
CC(=O)Nc1ccccc1N(CC(O)Cn1c2ccccc2c2ccccc21)S(=O)(=O)c1ccc(C)cc1 (stereo not drawn)	MEKK3 PB1 HTS 138
Fc1cccc(CCN2CCNC[C@@H]2Cc2ccccc2)c1	none (no result: ABCG2 inh, ABCB1 block)
Cc1ccc(-n2nc3c(=O)n(CCCC(=O)N4CCC(C(N)=O)CC4)nc(C)c3c2C)cc1	none (no result: ABCG2 inh, ABCB1 block)
CCN(CC)c1ccc(-c2sc(Nc3ccccc3)n[n+]2-c2ccc(F)cc2)cc1	MEKK2 mut-MEK5 76.0, MEKK2wt PB1 HTS 33.0 (no result: ABCG2 inh, ABCB1 block)
C=CCn1c(CNC(=O)c2ccccc2F)nnc1SCc1nc2ccccc2c(=O)[nH]1	none
O=C(Nc1ccccn1)c1cccc(S(=O)(=O)N2CCCC2)c1	MEKK3 PB1 HTS 82.0[inhibitor] (no result: ABCG2 inh, ABCB1 block)
COc1ccc(-c2csc(NC(=O)CSc3nc(C)nc4sc(C(=O)O)c(C)c34)n2)cc1	none (no result: ABCG2 inh, ABCB1 block)
Cc1cc(OC(=O)c2cc(F)c(F)cc2Cl)nc(C)n1	none
C#CCOCCOCCOCCNc1nc(N2CCN(C(=O)C([C@@H](C)CC)n3cc(C(N)CO)nn3)CC2)nc(N2CCN(C(=O)[C@H](CCC(=O)O)n3cc(C(N)[C@H](C)CC)nn3)CC2)n1 (stereo partly drawn)	none (no result: ABCG2 inh, ABCB1 block, Efflux pump inh)
Cc1cc(/C=C2\SC(=S)NC2=O)c(C)n1-c1cccc(O)c1	Efflux pump inh 0.8 (no result: ABCG2 inh, ABCB1 block)
CCCCN1C(=O)C2(NNc3ccccc3O2)c2ccccc21 (stereo not drawn)	MEKK2wt PB1 HTS 54.0
Cc1ccc(S(=O)(=O)c2nnn3c2nc(NC2CCN(Cc4ccccc4)CC2)c2ccccc23)cc1C	MEKK2 mut-MEK5 30.0, MEKK2wt PB1 HTS 176.0 (no result: ABCG2 inh, ABCB1 block)
O=C(c1cc2c(=O)n3ccccc3nc2s1)N1CCc2ccccc2C1	none
CN(CCOc1ccc(Br)cc1)CC(O)c1ccccc1 (stereo not drawn)	Efflux pump inh 5.3 (no result: ABCG2 inh, ABCB1 block)
COC(=O)c1[nH]c2ccc(C)cc2c1NC(=O)CN1CCCc2ccccc21	MEKK2wt PB1 HTS -9.0
O=[N+]([O-])c1ccc(N2CCN(Cc3ccc([N+](=O)[O-])o3)CC2)cc1	none (no result: ABCG2 inh, ABCB1 block)
